From ChEMBL document CHEMBL5107938, “Synthesis and biological evaluation of selective phosphonate-bearing 1,2,3-triazole-linked sialyltransferase inhibitors” (RSC Med Chem, 2021)

What was measured:
[1] = molecular target: T1, Beta-galactoside alpha-2,6-sialyltransferase 1 (Homo sapiens) (UniProt P15907); test: Inhibition of recombinant human ST6Gal I at 100 uM incubated for 1 hrs in the presence of CMP-Neu5Ac as donor and LacNAc as acceptor by luminescence based CMP-Glo assay relative to control
T1 sequence (whole entry): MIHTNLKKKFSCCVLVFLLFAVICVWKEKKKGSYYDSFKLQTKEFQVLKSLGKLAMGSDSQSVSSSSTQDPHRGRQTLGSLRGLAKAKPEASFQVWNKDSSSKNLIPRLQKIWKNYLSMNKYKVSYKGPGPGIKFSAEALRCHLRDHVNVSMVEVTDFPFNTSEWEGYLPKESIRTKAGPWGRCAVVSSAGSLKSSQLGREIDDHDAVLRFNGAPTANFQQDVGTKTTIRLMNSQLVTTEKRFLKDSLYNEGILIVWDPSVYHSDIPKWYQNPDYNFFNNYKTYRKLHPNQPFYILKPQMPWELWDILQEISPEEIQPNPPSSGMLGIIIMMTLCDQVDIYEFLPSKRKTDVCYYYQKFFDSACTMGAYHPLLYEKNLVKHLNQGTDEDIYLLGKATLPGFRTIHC
Procedure, shortened: (§1)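 Human enzyme reaction with 1 mM acceptor and 100 μM CMP-Neu5Ac donor. Test agent at 10 or 100 μM, incubated for a single hour. CMP formed as by-product was converted in a luciferase reaction, and luminescence, linear with CMP concentration, was read. Percent inhibition was calculated against control.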

[2] = molecular target: T2, CMP-N-acetylneuraminate-beta-galactosamide-alpha-2,3-sialyltransferase 1 (Homo sapiens) (UniProt Q11201); test: Inhibition of recombinant human ST3Gal I at 100 uM incubated for 1 hrs in the presence of CMP-Neu5Ac as donor and Gal-beta1,3-GalNAc as acceptor by luminescence based CMP-Glo assay relative to control; procedure, shortened: as §1
T2 sequence (whole entry): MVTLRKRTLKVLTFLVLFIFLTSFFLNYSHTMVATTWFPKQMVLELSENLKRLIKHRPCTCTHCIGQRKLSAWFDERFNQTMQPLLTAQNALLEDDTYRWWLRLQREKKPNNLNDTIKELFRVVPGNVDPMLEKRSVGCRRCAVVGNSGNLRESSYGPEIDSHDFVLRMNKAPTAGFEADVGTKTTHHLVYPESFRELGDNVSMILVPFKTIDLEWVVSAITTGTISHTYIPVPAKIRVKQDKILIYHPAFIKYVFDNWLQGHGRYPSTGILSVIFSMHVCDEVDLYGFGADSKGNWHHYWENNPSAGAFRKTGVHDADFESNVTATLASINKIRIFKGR

[3] = molecular target: T3, Beta-galactoside alpha-2,6-sialyltransferase 1 (Homo sapiens, UniProt P15907); test: Inhibition of recombinant human ST6Gal I incubated for 1 hrs in the presence of CMP-Neu5Ac as donor and LacNAc as acceptor by luminescence based CMP-Glo assay
T3 sequence (P15907 whole entry): T1 sequence (whole entry)
Procedure, shortened: (§2)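 For hST6Gal I, the Km for CMP-Neu5Ac was determined with acceptor held at 1 mM. Ki was determined only for agents exceeding 50% inhibition at 10 μM in the screen (1 mM acceptor, 100 μM donor). Read-out was luciferase-coupled luminescence of released CMP after a single-hour incubation.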

[4] = molecular target: T1, Beta-galactoside alpha-2,6-sialyltransferase 1 (Homo sapiens); test: Inhibition of recombinant human ST6Gal I at 10 uM incubated for 1 hrs in the presence of CMP-Neu5Ac as donor and LacNAc as acceptor by luminescence based CMP-Glo assay relative to control; procedure, shortened: as §1
[5] = molecular target: T1, Beta-galactoside alpha-2,6-sialyltransferase 1 (Homo sapiens); test: Ratio of Km for Substrate activity at recombinant human ST6Gal I to Ki for inhibition of recombinant human ST6Gal I at 10 uM incubated for 1 hrs in the presence of CMP-Neu5Ac as donor and LacNAc as acceptor; procedure, shortened: as §2

In the case of O=c1ccn([C@@H]2O[C@H](Cn3cc(C(O)c4cccc(Oc5ccccc5)c4)nn3)[C@@H](O)[C@H]2O)c(=O)[nH]1 (some centres undefined), the inhibition [1] is reported as 84% and the inhibition [2] is reported as 43%.

In the case of O=c1ccn([C@@H]2O[C@H](COCc3cn(C(c4cccc(OC(F)(F)C(F)F)c4)P(=O)(O)O)nn3)[C@@H](O)[C@H]2O)c(=O)[nH]1 (single isomer, unassigned) [listing 1 of 2 here], the Ki [3] is reported as 6.7 µM.

Work on O=c1ccn([C@@H]2O[C@H](COCc3cn(C(c4ccc(F)cc4)P(=O)(O)O)nn3)[C@@H](O)[C@H]2O)c(=O)[nH]1 (single isomer, unassigned) yielded an inhibition [4] of 44%.

Work on O=c1ccn([C@@H]2O[C@H](COCc3cn(C(c4cccc(OC(F)(F)C(F)F)c4)P(=O)(O)O)nn3)[C@@H](O)[C@H]2O)c(=O)[nH]1 (single isomer, unassigned) [listing 2 of 2 here] yielded an inhibition [2] of 49%, an inhibition [4] of 65% and a Ratio [5] of 5.6.

O=c1ccn([C@@H]2O[C@H](COCc3cn(C(c4cccc(OC5CCCC5)c4)P(=O)(O)O)nn3)[C@@H](O)[C@H]2O)c(=O)[nH]1 (single isomer, unassigned) gave an inhibition [4] of 41%.

Compound O=c1ccn([C@@H]2O[C@H](COCc3cn(C(c4cccc(C(F)(F)F)c4)P(=O)(O)O)nn3)[C@@H](O)[C@H]2O)c(=O)[nH]1 (single isomer, unassigned; form 1) has an inhibition [4] of 23%.

O=c1ccn([C@@H]2O[C@H](COCc3cn(C(c4cccc(C(F)(F)F)c4)P(=O)(O)O)nn3)[C@@H](O)[C@H]2O)c(=O)[nH]1 (single isomer, unassigned; form 2) was tested, and the inhibition [4] was 39%.

Compound O=c1ccn([C@@H]2O[C@H](COCc3cn(C(c4cccc(Oc5ccccc5)c4)P(=O)(O)O)nn3)[C@@H](O)[C@H]2O)c(=O)[nH]1 (stereo in doubt; 13a-(l)) [listing 1 of 2 here] has a Ki [3] of 50 µM.

For O=c1ccn([C@@H]2O[C@H](COCc3cn(C(c4cccc(Oc5ccccc5)c4)P(=O)(O)O)nn3)[C@@H](O)[C@H]2O)c(=O)[nH]1 (stereo in doubt; 13a-(l)) [listing 2 of 2 here], the inhibition [2] was 2%, the inhibition [4] was 26% and the Ratio [5] was 0.7.

Work on O=c1ccn([C@@H]2O[C@H](COCc3cn(C(c4cccc(Oc5ccccc5)c4)P(=O)(O)O)nn3)[C@@H](O)[C@H]2O)c(=O)[nH]1 (stereo in doubt; 13a-(s)) [listing 1 of 2 here] yielded a Ki [3] of 40 µM.

Work on O=c1ccn([C@@H]2O[C@H](COCc3cn(C(c4cccc(Oc5ccccc5)c4)P(=O)(O)O)nn3)[C@@H](O)[C@H]2O)c(=O)[nH]1 (stereo in doubt; 13a-(s)) [listing 2 of 2 here] yielded an inhibition [2] of 28%, an inhibition [4] of 62% and a Ratio [5] of 1.

Compound O=c1ccn([C@@H]2O[C@H](COCc3cn(C(c4cccc(OC5CCCC5)c4)P(=O)(O)O)nn3)[C@@H](O)[C@H]2O)c(=O)[nH]1 (stereo in doubt; 13b-(l)) has an inhibition [4] of 10%.

Work on O=c1ccn([C@@H]2O[C@H](COCc3cn(C(c4ccc(F)c(Oc5ccccc5)c4)P(=O)(O)O)nn3)[C@@H](O)[C@H]2O)c(=O)[nH]1 (stereo in doubt; 13c-(l)) [listing 1 of 2 here] yielded a Ki [3] of 34 µM.

In the case of O=c1ccn([C@@H]2O[C@H](COCc3cn(C(c4ccc(F)c(Oc5ccccc5)c4)P(=O)(O)O)nn3)[C@@H](O)[C@H]2O)c(=O)[nH]1 (stereo in doubt; 13c-(l)) [listing 2 of 2 here], the inhibition [2] is reported as 9%, the inhibition [4] is reported as 59% and the Ratio [5] is reported as 1.1.

O=c1ccn([C@@H]2O[C@H](COCc3cn(C(c4ccc(F)c(Oc5ccccc5)c4)P(=O)(O)O)nn3)[C@@H](O)[C@H]2O)c(=O)[nH]1 (stereo in doubt; 13c-(s)) [listing 1 of 2 here] gave a Ki [3] of 6 µM.

O=c1ccn([C@@H]2O[C@H](COCc3cn(C(c4ccc(F)c(Oc5ccccc5)c4)P(=O)(O)O)nn3)[C@@H](O)[C@H]2O)c(=O)[nH]1 (stereo in doubt; 13c-(s)) [listing 2 of 2 here] showed an inhibition [2] of 43%, an inhibition [4] of 57% and a Ratio [5] of 6.

In the case of O=c1ccn([C@@H]2O[C@H](COCc3cn(C(c4ccc(F)cc4)P(=O)(O)O)nn3)[C@@H](O)[C@H]2O)c(=O)[nH]1 (stereo in doubt; 13d-(l)), the inhibition [4] is reported as 45%.

O=c1ccn([C@@H]2O[C@H](COCc3cn(C(c4cccc(OC(F)(F)C(F)F)c4)P(=O)(O)O)nn3)[C@@H](O)[C@H]2O)c(=O)[nH]1 (stereo in doubt; 13f-(l)) [listing 1 of 2 here] showed a Ki [3] of 3.4 µM.

Compound O=c1ccn([C@@H]2O[C@H](COCc3cn(C(c4cccc(OC(F)(F)C(F)F)c4)P(=O)(O)O)nn3)[C@@H](O)[C@H]2O)c(=O)[nH]1 (stereo in doubt; 13f-(l)) [listing 2 of 2 here] has an inhibition [2] of 39%, an inhibition [4] of 78% and a Ratio [5] of 11.

Compound O=c1ccn([C@@H]2O[C@H](COCc3cn(C(c4csc5ccccc45)P(=O)(O)O)nn3)[C@@H](O)[C@H]2O)c(=O)[nH]1 (stereo in doubt; 13g-(l)) has an inhibition [4] of 21%.

Work on O=c1ccn([C@@H]2O[C@H](COCc3cn(C(c4csc5ccccc45)P(=O)(O)O)nn3)[C@@H](O)[C@H]2O)c(=O)[nH]1 (stereo in doubt; 13g-(s)) yielded an inhibition [4] of 25%.
